Experiments:
[1] = target: T1, Prostaglandin E2 receptor EP1 subtype (Mus musculus, UniProt P35375); experiment: Displacement of [3H]-PGE2 from mouse EP1 receptor expressed in CHO cells after 20 mins by liquid scintillation counting; format: cell-based
T1 sequence (P35375 whole entry): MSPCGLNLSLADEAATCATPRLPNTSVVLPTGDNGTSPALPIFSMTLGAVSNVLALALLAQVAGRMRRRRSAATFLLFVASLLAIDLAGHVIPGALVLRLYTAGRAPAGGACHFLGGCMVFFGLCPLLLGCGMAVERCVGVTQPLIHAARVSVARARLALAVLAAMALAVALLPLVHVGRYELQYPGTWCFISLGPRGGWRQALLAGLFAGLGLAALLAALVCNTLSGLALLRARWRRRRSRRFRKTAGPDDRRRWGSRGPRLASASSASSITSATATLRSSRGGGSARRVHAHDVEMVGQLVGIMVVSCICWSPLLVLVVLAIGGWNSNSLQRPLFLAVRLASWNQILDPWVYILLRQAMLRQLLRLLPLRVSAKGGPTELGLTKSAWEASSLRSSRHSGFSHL
Outline: (§1)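 Membranes from CHO cells stably expressing mEP1, mEP2, mEP3a, mEP4 or mFP were used. The radioligand was 2.5 nM [³H]PGE₂ for EP receptors and 2.5 nM [³H]PGF2α for FP. Buffer was 10 mM KH₂PO₄–KOH pH 6.0 with 1 mM EDTA, 10 mM MgCl₂ and 100 mM NaCl. Incubation was at room temperature, 20 min for mEP1 and 60 min for the others. Samples were filtered on GF/B, washed with phosphate/NaCl pH 6.0, dried 60 min at 60 °C and scintillation counted.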

[2] = target: Prostaglandin E2 receptor EP2 subtype (Mus musculus, UniProt Q62053); experiment: Displacement of [3H]-PGE2 from mouse EP2 receptor expressed in CHO cells after 60 mins by liquid scintillation counting; format: cell-based; outline: as §1
Sequence of Prostaglandin E2 receptor EP2 subtype (Q62053 whole entry): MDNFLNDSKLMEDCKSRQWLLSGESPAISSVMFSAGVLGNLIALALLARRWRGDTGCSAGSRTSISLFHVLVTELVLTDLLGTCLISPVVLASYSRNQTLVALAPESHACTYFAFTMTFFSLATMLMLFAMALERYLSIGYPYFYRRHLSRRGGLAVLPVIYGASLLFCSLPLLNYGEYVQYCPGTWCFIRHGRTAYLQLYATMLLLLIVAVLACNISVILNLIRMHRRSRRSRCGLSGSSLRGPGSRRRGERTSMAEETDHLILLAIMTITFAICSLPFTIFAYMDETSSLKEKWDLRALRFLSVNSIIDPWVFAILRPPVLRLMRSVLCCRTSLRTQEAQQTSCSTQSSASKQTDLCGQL

[3] = target: T2, Prostaglandin E2 receptor EP3 subtype (Mus musculus, UniProt P30557); experiment: Displacement of [3H]-PGE2 from mouse EP3 receptor expressed in CHO cells after 60 mins by liquid scintillation counting; format: cell-based; outline: as §1
T2 sequence (P30557 whole entry): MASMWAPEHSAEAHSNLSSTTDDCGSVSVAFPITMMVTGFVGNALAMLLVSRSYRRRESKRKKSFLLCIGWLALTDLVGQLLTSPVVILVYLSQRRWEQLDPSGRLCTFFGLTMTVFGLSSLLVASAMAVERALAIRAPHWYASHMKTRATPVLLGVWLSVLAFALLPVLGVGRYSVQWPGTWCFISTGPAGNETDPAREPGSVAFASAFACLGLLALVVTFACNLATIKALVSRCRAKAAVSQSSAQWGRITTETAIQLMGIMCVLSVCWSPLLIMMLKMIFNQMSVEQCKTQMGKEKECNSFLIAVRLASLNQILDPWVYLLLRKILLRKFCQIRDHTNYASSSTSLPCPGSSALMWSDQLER

[4] = target: Prostaglandin E2 receptor EP4 subtype (Mus musculus, UniProt P32240); experiment: Displacement of [3H]-PGE2 from mouse EP4 receptor expressed in CHO cells after 60 mins by liquid scintillation counting; format: cell-based; outline: as §1
Sequence of Prostaglandin E2 receptor EP4 subtype (P32240 whole entry): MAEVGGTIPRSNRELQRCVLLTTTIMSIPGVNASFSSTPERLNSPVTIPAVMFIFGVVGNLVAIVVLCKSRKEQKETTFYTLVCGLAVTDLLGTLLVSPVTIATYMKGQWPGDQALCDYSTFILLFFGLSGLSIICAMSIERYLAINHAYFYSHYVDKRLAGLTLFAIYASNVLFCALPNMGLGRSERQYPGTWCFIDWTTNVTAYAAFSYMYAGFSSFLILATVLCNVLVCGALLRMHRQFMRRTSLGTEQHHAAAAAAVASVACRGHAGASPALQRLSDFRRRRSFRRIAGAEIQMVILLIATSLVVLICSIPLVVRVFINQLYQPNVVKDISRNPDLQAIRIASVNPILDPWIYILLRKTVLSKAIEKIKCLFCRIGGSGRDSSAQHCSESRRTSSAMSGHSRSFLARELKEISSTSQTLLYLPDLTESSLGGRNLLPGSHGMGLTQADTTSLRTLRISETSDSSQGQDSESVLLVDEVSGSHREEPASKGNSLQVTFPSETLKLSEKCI

[5] = target: Prostaglandin F2-alpha receptor (Mus musculus, UniProt P43117); experiment: Displacement of [3H]-PGF2-alpha from mouse FP receptor expressed in CHO cells after 60 mins by liquid scintillation counting; format: cell-based; outline: as §1
Sequence of Prostaglandin F2-alpha receptor (P43117 whole entry): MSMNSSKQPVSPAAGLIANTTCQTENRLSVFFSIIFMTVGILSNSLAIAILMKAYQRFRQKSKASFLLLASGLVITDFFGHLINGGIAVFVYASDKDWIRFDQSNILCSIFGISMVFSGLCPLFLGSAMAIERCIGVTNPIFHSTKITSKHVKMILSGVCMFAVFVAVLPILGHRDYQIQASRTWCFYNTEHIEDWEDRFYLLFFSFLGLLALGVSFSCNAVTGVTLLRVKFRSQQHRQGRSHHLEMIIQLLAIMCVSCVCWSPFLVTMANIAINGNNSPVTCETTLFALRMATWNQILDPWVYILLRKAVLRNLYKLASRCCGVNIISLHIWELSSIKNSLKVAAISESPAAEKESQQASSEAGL

Thromboxane A2 receptor = target: T3, Thromboxane A2 receptor (Homo sapiens, UniProt P21731); experiment: Displacement of [3H]-SQ29548 from human TP receptor expressed in CHO cells after 30 mins by liquid scintillation counting; format: cell-based
T3 sequence (P21731 whole entry): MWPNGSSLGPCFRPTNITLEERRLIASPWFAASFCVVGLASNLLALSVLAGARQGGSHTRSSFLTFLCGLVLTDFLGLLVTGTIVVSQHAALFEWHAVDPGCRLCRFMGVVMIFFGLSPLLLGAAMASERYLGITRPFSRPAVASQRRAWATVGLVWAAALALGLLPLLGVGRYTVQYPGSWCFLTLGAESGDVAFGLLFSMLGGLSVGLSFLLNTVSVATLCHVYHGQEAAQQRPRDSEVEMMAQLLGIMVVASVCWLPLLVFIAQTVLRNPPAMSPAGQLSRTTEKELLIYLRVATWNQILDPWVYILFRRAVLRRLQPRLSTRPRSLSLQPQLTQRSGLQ
Outline: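 Membranes from CHO cells expressing hTP were incubated with 5.0 nM [³H]-SQ29548 and compounds at various concentrations. Buffer was 10 mM Tris–HCl pH 7.5 with 100 mM NaCl, for 30 min at room temperature. Samples were filtered on GF/B, washed with the same buffer, dried 60 min at 60 °C and scintillation counted. Nonspecific binding was set with excess unlabeled SQ29548.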

Prostacyclin receptor = Prostacyclin receptor (Homo sapiens, UniProt P43119); experiment: Displacement of [3H]-Iloprost from human IP receptor expressed in CHO cells after 30 mins by liquid scintillation counting; format: cell-based
Sequence of Prostacyclin receptor (P43119 whole entry): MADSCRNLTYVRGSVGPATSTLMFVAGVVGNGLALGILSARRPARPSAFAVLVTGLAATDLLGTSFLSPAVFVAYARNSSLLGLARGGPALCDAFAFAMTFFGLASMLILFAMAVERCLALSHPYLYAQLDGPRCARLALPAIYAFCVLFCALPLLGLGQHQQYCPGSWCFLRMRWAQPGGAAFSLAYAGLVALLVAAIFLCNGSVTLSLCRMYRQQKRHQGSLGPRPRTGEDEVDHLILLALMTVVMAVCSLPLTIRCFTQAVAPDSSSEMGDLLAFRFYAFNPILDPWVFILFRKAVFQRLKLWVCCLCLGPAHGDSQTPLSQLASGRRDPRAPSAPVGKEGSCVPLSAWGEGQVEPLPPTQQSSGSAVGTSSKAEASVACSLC
Outline: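 Membranes from CHO cells expressing hIP were incubated with 5.0 nM [³H]Iloprost and compounds at various concentrations. Buffer was 50 mM Tris–HCl pH 7.5 with 1 mM EDTA and 10 mM MgCl₂, for 30 min at room temperature. Samples were filtered on GF/B, washed with 10 mM Tris–HCl/100 mM NaCl pH 7.5, dried 60 min at 60 °C and scintillation counted.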

[6] = target: T4, Prostaglandin D2 receptor (Mus musculus, UniProt P70263); experiment: Displacement of [3H]-PGD2 from mouse DP receptor expressed in CHO cells after 20 mins by liquid scintillation counting; format: cell-based
T4 sequence (P70263 whole entry): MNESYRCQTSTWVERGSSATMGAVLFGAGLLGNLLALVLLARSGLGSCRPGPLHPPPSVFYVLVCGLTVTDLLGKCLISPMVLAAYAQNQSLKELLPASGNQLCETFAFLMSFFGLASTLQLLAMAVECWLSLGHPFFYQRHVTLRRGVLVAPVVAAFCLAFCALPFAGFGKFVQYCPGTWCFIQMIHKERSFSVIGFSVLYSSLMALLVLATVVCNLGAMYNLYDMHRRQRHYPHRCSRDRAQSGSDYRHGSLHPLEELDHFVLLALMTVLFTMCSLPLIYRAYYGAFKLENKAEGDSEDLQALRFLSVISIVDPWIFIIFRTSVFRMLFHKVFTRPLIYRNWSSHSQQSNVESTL
Outline: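 Membranes from CHO cells stably expressing mDP were incubated with 2.5 nM [³H]PGD₂ and compounds at various concentrations. Buffer was 25 mM HEPES–NaOH pH 7.4 with 1 mM EDTA, 5 mM MgCl₂ and 10 mM MnCl₂, for 20 min at room temperature. Samples were filtered on GF/B and washed with Tris–HCl pH 7.4, NaCl, 0.01% BSA. Filters were dried 60 min at 60 °C and read by scintillation counting. Nonspecific binding was set with excess unlabeled PGD₂.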

[7] = target: T4, Prostaglandin D2 receptor; experiment: Antagonist activity at mouse DP receptor expressed in CHO cells assessed as inhibition of PGD2-induced cAMP accumulation after 10 mins by enzyme immunoassay in the presence of 0.1% BSA; format: functional, cell-based
Outline: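 CHO cells stably expressing mDP were seeded at 1 × 10⁵ cells/well and grown 2 days. They were preincubated about 10 min at 37 °C in MEM with Diclofenac, then given assay medium (MEM, 0.1% BSA, 1 mM IBMX, Diclofenac). Test compound at various concentrations plus 10 nM PGD₂ was added for 10 min at 37 °C. The reaction was stopped with ice-cold 10% TCA and TCA was extracted. cAMP was measured by EIA. IC50 came from cAMP relative to the PGD₂-only maximum.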

Cavia porcellus [8] = experiment: Inhibition of OVA-induced vascular permeability in guinea pig conjunctiva at 3 mg/kg, po administered 1 hr before antigen challenge measured after 30 mins; format: functional
Outline: (§2)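 Male Hartley guinea pigs were sensitized i.p. with OVA (1 mg) plus inactivated Bordetella pertussis. Two weeks later they were challenged with topical OVA (1%, 20 µL/eye), followed at once by Evans blue (20 mg/kg iv). Compound was given orally 1 h before challenge. After 30 min, conjunctiva was removed and extracted in DMF at 37 °C. Dye was read at 620 nm against a standard curve.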

Cavia porcellus [9] = experiment: Inhibition of OVA-induced vascular permeability in guinea pig conjunctiva at 1 mg/kg, po administered 1 hr before antigen challenge measured after 30 mins; format: functional; outline: as §2

| Ki [1] [nM] | Ki [2] [nM] | Ki [3] [nM] | Ki [4] [nM] | Ki [5] [nM] | IC50 (Thromboxane A2 receptor) [nM] | Ki (Prostacyclin receptor) [nM] | Ki [6] [nM] | IC50 [7] [nM] | Ki (Thromboxane A2 receptor) [nM] | SMILES | inhibition in vivo at 3 mg/kg (Cavia porcellus [8]) [%] | inhibition in vivo at 1 mg/kg (Cavia porcellus [9]) [%] |
| --- | --- | --- | --- | --- | --- | --- | --- | --- | --- | --- | --- | --- |
| 2900 | 500 | 3600 | > 10000 | 2600 | > 10000 | 130 | 3.5 | 1.1 |  | Cc1cc(OC[C@@H]2CN(C)c3ccccc3O2)ccc1C(=O)n1c(C)c(CC(=O)O)c2ccccc21 | 29 |  |
| > 10000 | 600 | > 10000 | > 10000 |  |  | 92 | 4.4 | 2.2 |  | Cc1c(CC(=O)O)c2ccccc2n1C(=O)c1ccc(OC[C@@H]2CN(C)c3ccccc3O2)cc1Cl | 48 |  |
| > 10000 | 370 | 3200 | 4100 | 1200 | > 10000 | 200 | 5.2 | 1.6 |  | Cc1c(CC(=O)O)c2cc(F)ccc2n1C(=O)c1ccc(OC[C@@H]2CN(C)c3ccccc3O2)cc1Cl | 52 |  |
| > 10000 | 2700 | 2800 | 1600 | 1400 | 7600 | 2200 | 4.8 | 2.2 |  | CCN1c2ccccc2C[C@@H]1COc1ccc(C(=O)n2c(C)c(CC(=O)O)c3ccccc32)c(C)c1 |  | 42 |
|  |  |  | > 10000 | 3100 |  | 37 | 16 | 2.4 | 260 | Cc1cc2c(CC(=O)O)cccc2n1C(=O)c1ccc(OC[C@@H]2CN(C)c3ccccc3O2)cc1 | 41 | 23 |

— ChEMBL document CHEMBL1811829, “Discovery of selective indole-based prostaglandin D₂ receptor antagonist” (Bioorg Med Chem, 2011)
